Source: ChEMBL document CHEMBL1914425, “Amine-alkyl derivatives of hydantoin: new tool to combat resistant bacteria” (2011)
≈ marks a conversion by molar mass, not a printed value. Calls of active or inactive are those of the source. The calls are words filed in the database; no cut-off is given here.

Columns and labels:
Klebsiella aerogenes [1] = experiment: Antibacterial activity against Enterobacter aerogenes ATCC 13048 after 18 hrs by two fold serial dilution method; format: functional; settings: ATCC 13048, 18 h
Klebsiella aerogenes [2] = experiment: Antibacterial activity against AcrAB-TolC-over producing Enterobacter aerogenes CM-64 after 18 hrs by two fold serial dilution method; format: functional; settings: CM-64, 18 h
Klebsiella aerogenes [3] = experiment: Inhibition of AcrAB-TolC efflux pump in Enterobacter aerogenes ATCC 13048 assessed as effect on nalidixic acid MIC at 100 uM relative to control
Outline: (§1)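 Nalidixic acid MIC (two-fold serial dilutions, about 10^6 cells/mL Mueller-Hinton broth, 18 h, 37 C) determined with a fixed sub-inhibitory level of compound present during incubation. Activity gain A = nalidixic acid MIC without compound divided by MIC with compound. PAbN at 0.050 mM served as reference inhibitor.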

Klebsiella aerogenes [4] = experiment: Inhibition of AcrAB-TolC efflux pump in Enterobacter aerogenes CM-64 assessed as effect on nalidixic acid MIC at 62.5 uM relative to control
Klebsiella aerogenes [5] = experiment: Inhibition of AcrAB-TolC efflux pump in Enterobacter aerogenes ATCC 13048 assessed as effect on nalidixic acid MIC at 62.5 uM relative to control
Klebsiella aerogenes [6] = experiment: Inhibition of AcrAB-TolC efflux pump in Enterobacter aerogenes CM-64 assessed as fold decrease in nalidixic acid MIC at 333 uM relative to control; outline: as §1
Klebsiella aerogenes [7] = experiment: Inhibition of AcrAB-TolC efflux pump in Enterobacter aerogenes CM-64 assessed as fold decrease in nalidixic acid MIC at 100 uM relative to control; outline: as §1
Klebsiella aerogenes [8] = experiment: Inhibition of AcrAB-TolC efflux pump in Enterobacter aerogenes CM-64 assessed as fold decrease in nalidixic acid MIC at 62.5 uM relative to control; outline: as §1
Klebsiella aerogenes [9] = experiment: Inhibition of AcrAB-TolC efflux pump in Enterobacter aerogenes ATCC 13048 assessed as fold decrease in nalidixic acid MIC at 62.5 uM relative to control; outline: as §1

Compound: COC(=O)CN1C(=O)N(CCCN2CCN(c3ccccc3)CC2)C(c2ccccc2)(c2ccccc2)C1=O
- MIC (Klebsiella aerogenes [1]): > 500 µM
- MIC (Klebsiella aerogenes [2]): > 500 µM
- inhibition (Klebsiella aerogenes [3]): inactive

Compound: O=C(O)CN1C(=O)N(CCCCCCN2CCCN3CCCN=C23)C(c2ccccc2)(c2ccccc2)C1=O
- MIC (Klebsiella aerogenes [1]): 1250 µM (≈ 665 µg/mL)
- MIC (Klebsiella aerogenes [2]): 1250 µM (≈ 665 µg/mL)
- inhibition (Klebsiella aerogenes [4]): inactive
- inhibition (Klebsiella aerogenes [5]): inactive

Compound: NCCCCCCN1C(=O)N(CC(=O)O)C(=O)C1(c1ccccc1)c1ccccc1
- MIC (Klebsiella aerogenes [1]): 1250 µM (≈ 512 µg/mL)
- MIC (Klebsiella aerogenes [2]): 1250 µM (≈ 512 µg/mL)
- inhibition (Klebsiella aerogenes [4]): inactive
- inhibition (Klebsiella aerogenes [5]): inactive

Compound: COC(=O)CN1C(=O)N(CC(O)CN2CCN(c3ccccc3)CC2)C(c2ccccc2)(c2ccccc2)C1=O (configuration not stated)
- MIC (Klebsiella aerogenes [1]): 5000 µM (≈ 2710 µg/mL)
- MIC (Klebsiella aerogenes [2]): 5000 µM (≈ 2710 µg/mL)
- fold change (FC) (Klebsiella aerogenes [6]): 4

Compound: COC(=O)CN1C(=O)N(CCCCCCCCN2CCNCC2)C(c2ccccc2)(c2ccccc2)C1=O
- MIC (Klebsiella aerogenes [1]): 1250 µM (≈ 651 µg/mL)
- MIC (Klebsiella aerogenes [2]): 1250 µM (≈ 651 µg/mL)
- inhibition (Klebsiella aerogenes [4]): inactive
- inhibition (Klebsiella aerogenes [5]): inactive

Compound: COC(=O)CN1C(=O)N(CCCCN2CCN(c3ccccc3)CC2)C(c2ccccc2)(c2ccccc2)C1=O
- MIC (Klebsiella aerogenes [1]): > 500 µM
- MIC (Klebsiella aerogenes [2]): > 500 µM
- fold change (FC) (Klebsiella aerogenes [7]): 4
- inhibition (Klebsiella aerogenes [3]): inactive

Compound: CCOC(=O)N1CCN(CCCCCCCCN2C(=O)N(CC(=O)OC)C(=O)C2(c2ccccc2)c2ccccc2)CC1
- MIC (Klebsiella aerogenes [1]): 1250 µM (≈ 741 µg/mL)
- MIC (Klebsiella aerogenes [2]): 1250 µM (≈ 741 µg/mL)
- inhibition (Klebsiella aerogenes [4]): inactive
- inhibition (Klebsiella aerogenes [5]): inactive

Compound: O=C1NC(=O)C(c2ccccc2)(c2ccccc2)N1CCCCN1CCN(c2ccccc2)CC1
- MIC (Klebsiella aerogenes [1]): > 500 µM
- MIC (Klebsiella aerogenes [2]): > 500 µM
- inhibition (Klebsiella aerogenes [3]): inactive

Compound: CCOC(=O)N1CCN(CCCCN2C(=O)N(CC(=O)O)C(=O)C2(c2ccccc2)c2ccccc2)CC1
- MIC (Klebsiella aerogenes [1]): 1250 µM (≈ 653 µg/mL)
- MIC (Klebsiella aerogenes [2]): 1250 µM (≈ 653 µg/mL)
- inhibition (Klebsiella aerogenes [4]): inactive
- inhibition (Klebsiella aerogenes [5]): inactive

Compound: CN1C(=O)N(CC(O)CN2CCN(c3ccccc3)CC2)C(c2ccccc2)(c2ccccc2)C1=O (configuration not stated)
- MIC (Klebsiella aerogenes [1]): > 500 µM
- MIC (Klebsiella aerogenes [2]): > 500 µM
- inhibition (Klebsiella aerogenes [3]): inactive

Compound: CCOC(=O)N1CCN(CCCCCCN2C(=O)N(CC(=O)OC)C(=O)C2(c2ccccc2)c2ccccc2)CC1
- MIC (Klebsiella aerogenes [1]): 1250 µM (≈ 706 µg/mL)
- MIC (Klebsiella aerogenes [2]): 1250 µM (≈ 706 µg/mL)
- inhibition (Klebsiella aerogenes [4]): inactive
- inhibition (Klebsiella aerogenes [5]): inactive

Compound: CCOC(=O)N1CCN(CCCCN2C(=O)N(CC(=O)OC)C(=O)C2(c2ccccc2)c2ccccc2)CC1
- MIC (Klebsiella aerogenes [1]): 1250 µM (≈ 671 µg/mL)
- MIC (Klebsiella aerogenes [2]): 1250 µM (≈ 671 µg/mL)
- inhibition (Klebsiella aerogenes [4]): inactive
- inhibition (Klebsiella aerogenes [5]): inactive

Compound: O=C(O)CN1C(=O)N(CCCCCN2CCCN3CCCN=C23)C(c2ccccc2)(c2ccccc2)C1=O
- MIC (Klebsiella aerogenes [1]): 1250 µM (≈ 647 µg/mL)
- MIC (Klebsiella aerogenes [2]): 1250 µM (≈ 647 µg/mL)
- inhibition (Klebsiella aerogenes [4]): inactive
- inhibition (Klebsiella aerogenes [5]): inactive

Compound: O=C(O)CN1C(=O)N(CCCN2CCCN3CCCN=C32)C(c2ccccc2)(c2ccccc2)C1=O
- MIC (Klebsiella aerogenes [1]): 1250 µM (≈ 612 µg/mL)
- MIC (Klebsiella aerogenes [2]): 1250 µM (≈ 612 µg/mL)
- inhibition (Klebsiella aerogenes [4]): inactive
- inhibition (Klebsiella aerogenes [5]): inactive

Compound: NCCCCN1C(=O)N(CC(=O)O)C(=O)C1(c1ccccc1)c1ccccc1
- MIC (Klebsiella aerogenes [1]): 1250 µM (≈ 477 µg/mL)
- MIC (Klebsiella aerogenes [2]): 1250 µM (≈ 477 µg/mL)
- inhibition (Klebsiella aerogenes [4]): inactive
- inhibition (Klebsiella aerogenes [5]): inactive

Compound: NCCCN1C(=O)N(CC(=O)O)C(=O)C1(c1ccccc1)c1ccccc1
- MIC (Klebsiella aerogenes [1]): 1250 µM (≈ 459 µg/mL)
- MIC (Klebsiella aerogenes [2]): 1250 µM (≈ 459 µg/mL)
- inhibition (Klebsiella aerogenes [4]): inactive
- inhibition (Klebsiella aerogenes [5]): inactive

Compound: COc1ccccc1N1CCN(CCCN2C(=O)N(C)C(=O)C2(c2ccccc2)c2ccccc2)CC1
- MIC (Klebsiella aerogenes [1]): > 500 µM
- MIC (Klebsiella aerogenes [2]): > 500 µM
- inhibition (Klebsiella aerogenes [3]): inactive

Compound: COC(=O)CN1C(=O)N(CC(CN2CCN(c3ccccc3)CC2)OC(C)=O)C(c2ccccc2)(c2ccccc2)C1=O (configuration not stated)
- MIC (Klebsiella aerogenes [1]): 250 µM (≈ 146 µg/mL)
- MIC (Klebsiella aerogenes [2]): 250 µM (≈ 146 µg/mL)

Compound: CN1C(=O)N(CCCCCN2CCN(c3ccccc3)CC2)C(c2ccccc2)(c2ccccc2)C1=O
- MIC (Klebsiella aerogenes [1]): > 500 µM
- MIC (Klebsiella aerogenes [2]): > 500 µM
- fold change (FC) (Klebsiella aerogenes [7]): 4
- inhibition (Klebsiella aerogenes [3]): inactive

Compound: O=C(O)CN1C(=O)N(CCCCN2CCCN3CCCN=C23)C(c2ccccc2)(c2ccccc2)C1=O
- MIC (Klebsiella aerogenes [1]): 1250 µM (≈ 630 µg/mL)
- MIC (Klebsiella aerogenes [2]): 1250 µM (≈ 630 µg/mL)
- inhibition (Klebsiella aerogenes [4]): inactive
- inhibition (Klebsiella aerogenes [5]): inactive

Compound: CC(=O)OC(CN1CCN(c2ccccc2)CC1)CN1C(=O)N(C)C(=O)C1(c1ccccc1)c1ccccc1 (configuration not stated)
- MIC (Klebsiella aerogenes [1]): > 500 µM
- MIC (Klebsiella aerogenes [2]): > 500 µM
- inhibition (Klebsiella aerogenes [3]): inactive

Compound: CCOC(=O)N1CCN(CCCCCN2C(=O)N(CC(=O)OC)C(=O)C2(c2ccccc2)c2ccccc2)CC1
- MIC (Klebsiella aerogenes [1]): 1250 µM (≈ 688 µg/mL)
- MIC (Klebsiella aerogenes [2]): 1250 µM (≈ 688 µg/mL)
- inhibition (Klebsiella aerogenes [4]): inactive
- inhibition (Klebsiella aerogenes [5]): inactive

Compound: COc1ccccc1N1CCN(CC(O)CN2C(=O)N(CC(=O)O)C(=O)C2(c2ccccc2)c2ccccc2)CC1 (configuration not stated)
- MIC (Klebsiella aerogenes [1]): 125 µM (≈ 69.8 µg/mL)
- MIC (Klebsiella aerogenes [2]): 250 µM (≈ 140 µg/mL)
- fold change (FC) (Klebsiella aerogenes [8]): 4
- fold change (FC) (Klebsiella aerogenes [9]): 2

Compound: COc1ccccc1N1CCN(CCCCN2C(=O)N(CC(=O)O)C(=O)C2(c2ccccc2)c2ccccc2)CC1
- MIC (Klebsiella aerogenes [1]): 62.5 µM (≈ 34.8 µg/mL)
- MIC (Klebsiella aerogenes [2]): 250 µM (≈ 139 µg/mL)
- fold change (FC) (Klebsiella aerogenes [8]): 4
- fold change (FC) (Klebsiella aerogenes [9]): 2

Compound: COC(=O)CN1C(=O)N(CC(O)CNC(C)C)C(c2ccccc2)(c2ccccc2)C1=O (configuration not stated)
- MIC (Klebsiella aerogenes [1]): 125 µM (≈ 54.9 µg/mL)
- MIC (Klebsiella aerogenes [2]): 125 µM (≈ 54.9 µg/mL)
- inhibition (Klebsiella aerogenes [4]): inactive
- inhibition (Klebsiella aerogenes [5]): inactive
